Assay results reported in PMC2813939 (Neuropsychopharmacology : official publication of the …, 2009).
Values joined by “and” are separate entries in the source; they are usually repeats but may differ in a detail not shown here. Equal entries are not always repeated. Where two headings read alike, the source gives them in different places. Each block holds one compound with its values, some of them ahead of it.

Columns and labels:
[1] = cited from earlier work
[2] = biological target: T1, human D2 receptor (short isoform, D2S) (Homo sapiens, UniProt P14416); assay: cell-based; type: binding
[3] = biological target: T1, human D2 receptor (short isoform, D2S); type: binding
[4] = biological target: T1, human D2 receptor (short isoform, D2S); type: binding; remark: listed apart in the source
arrestin3 = type: cell-based, rat; conditions: tetracycline 1 μg/ml 24 h; triple-transfected cells vs untreated cells; n=2
Outline: (§1)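 T-REx-293 cells stably triple-transfected with D2S receptor, tetracycline-inducible GRK2 and arrestin3; tetracycline 1 μg/ml (final) or vehicle 24 h at 36 °C. Lysed in 1% dodecyl maltopyranoside/PBS with protease inhibitors and N-ethylmaleimide; 20 μg protein run on 7.5% SDS-PAGE, PVDF. Rabbit polyclonal primaries 1 h RT (anti-GRK2 1:1000; anti-arrestin3 1:500), HRP anti-rabbit 1:15,000; ECL-Plus imaging and quantitation; % increase versus untreated cells.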

GRK2 = assay: Western blot of tetracycline-induced GRK2 expression in triple-transfected cells; type: cell-based, bovine; conditions: tetracycline 1 μg/ml 24 h; triple-transfected cells vs untreated cells; n=3
Outline: as §1

[5] = internalized (Q+/MTSET+) vs surface (Q-/MTSET-)
[6] = read-out: Internalized D2 receptor (Q+/MTSET+) KI(i)
[7] = read-out: Surface D2 receptor (Q-/MTSET-) KI(s)

T1 sequence (P14416 1-414 isoform P14416-2): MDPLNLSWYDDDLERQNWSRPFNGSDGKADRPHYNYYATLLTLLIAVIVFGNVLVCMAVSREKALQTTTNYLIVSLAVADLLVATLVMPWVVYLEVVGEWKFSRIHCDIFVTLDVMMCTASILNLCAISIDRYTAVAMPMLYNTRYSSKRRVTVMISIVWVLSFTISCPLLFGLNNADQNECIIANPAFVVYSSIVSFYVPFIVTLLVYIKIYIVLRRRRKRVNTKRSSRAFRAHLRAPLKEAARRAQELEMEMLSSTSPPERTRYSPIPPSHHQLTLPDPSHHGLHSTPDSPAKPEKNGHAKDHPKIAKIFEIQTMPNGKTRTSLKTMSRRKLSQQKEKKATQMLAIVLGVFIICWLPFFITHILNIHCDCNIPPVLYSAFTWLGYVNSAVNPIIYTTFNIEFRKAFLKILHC

SMILES: CCCN1CCOC2c3cc(O)ccc3CCC21 (single isomer, unassigned; (+)) [PHNO, (+)-4-propyl-3,4,4a,5,6,10b-hexahydro-2H-naphtho[1,2-b][1,4]oxazin-9-ol]
Lipophilicity (Log P) ([1]; ref Wilson et al, 2005): 2.1 ^d†

SMILES: CC[11CH2]N1CCc2cccc3c2C1Cc1ccc(O)c(O)c1-3 (single isomer, unassigned; (-)) [NPA, (-)-N-[11C]propyl-norapomorphine]
Lipophilicity (Log P) ([1]; ref Wilson et al, 2005): 2.5 ^d†

Affinity shift Ki(i)/Ki(s) [2]: 2.4
SMILES: CCN1CCC[C@H]1CNC(=O)c1cc(I)cc(OC)c1OC [Epidepride]
Lipophilicity (Log kw) ([1]; ref Kessler et al, 1991): 2.1 ^c‡

Affinity shift Ki(i)/Ki(s) [2, 5]: 3.0
Ki [2, 6]: 0.09 ± 0.02 nM
Ki [2, 7]: 0.03 ± 0.01 nM
SMILES: CCN1CCC[C@H]1CNC(=O)c1cc(Br)cc(OC)c1OC [FLB 457]
Lipophilicity (Log kw) ([1]; ref Loc'h et al, 1996): 1.9 ^b‡

Ki ([2]; Internalized D2 receptor (Q+/MTSET+) KI(i)): 0.92 ± 0.31 nM
Ki ([2]; Surface D2 receptor (Q-/MTSET-) KI(s)): 0.32 ± 0.06 nM
Affinity shift Ki(i)/Ki(s) [2, 5]: 2.9
SMILES: C=CCN1CCC[C@H]1CNC(=O)c1cc(CCCF)cc(OC)c1OC [Fallypride]
Lipophilicity (Log P) ([1]; ref Laruelle, 2000): 2.4 ^a†

Ki [2, 6]: 0.23 ± 0.11 nM
Ki [2, 7]: 0.19 ± 0.05 nM
SMILES: CCN1CCC[C@H]1CNC(=O)c1c(OC)ccc(I)c1O [IBZM]

Affinity shift Ki(i)/Ki(s) [2, 5]: 1.2
SMILES: CCN1CCC[C@H]1CNC(=O)c1c(OC)ccc([123I])c1O [IBZM]
Lipophilicity (Log P) ([1]; ref Laruelle, 2000): 2.8 ^a†

[3H]NMSP binding remaining, % of the total binding [3]: 10%
SMILES: C[N+](C)(C)CCSS(C)(=O)=O.[Br-] [MTSET, [2-(trimethylammonium)ethyl] methanethiosulfonate bromide]

SMILES: CN1CN(c2ccccc2)C2(CCN(CCCC(=O)c3ccc(F)cc3)CC2)C1=O [NMSP, N-methylspiperone]
Lipophilicity (Log P) ([1]; ref Laruelle, 2000): 3.3 ^a†

increase in the Ki at internalized receptors (decrease in affinity) [2]: about 2 fold
SMILES: CCN1CCC[C@H]1CNC(=O)c1c(O)c(Cl)cc(Cl)c1OC [Raclopride]

fraction of D2 receptors with high affinity [4]: 90% and 55% and 89.9%
fraction of D2 receptors on the surface [2]: 80.9%
fraction of D2 receptors on the surface (high affinity) [2]: 85.8% and 43.1%
SMILES: CCN1CCCC1CNC(=O)c1cc(S(N)(=O)=O)ccc1OC (stereo not drawn) [Sulpiride]

SMILES: CN(C)[C@@H]1C(O)=C(C(N)=O)C(=O)[C@@]2(O)C(O)=C3C(=O)c4c(O)cccc4[C@@](C)(O)[C@H]3C[C@@H]12 [Tetracycline]
increase in arrestin3 expression (arrestin3): 538 ± 75%
increase in GRK2 expression (GRK2): 190 ± 24%
